Source: ChEMBL document CHEMBL4825702, “5-Aminonaphthalene derivatives as selective nonnucleoside nuclear receptor binding SET domain-protein 2 (NSD2) inhibitors for the treatment of multiple myeloma” (Eur J Med Chem, 2021)
The source made the active and inactive calls. The rule behind the calls is not given here.

What was measured:
MOLT-4 = experiment: Antiproliferative activity against human MOLT-4 cells assessed as reduction in cell viability incubated for 6 days by CCK8 assay
[1] = target: T1, Histone-lysine N-methyltransferase NSD2 (Homo sapiens, UniProt O96028); experiment: Inhibition of recombinant human N-terminal GST-tagged NSD2 CD (941 to 1240 residues) expressed in Escherichia coli using SAM as substrate in presence of nucleosomes by AlphaLISA method
T1 sequence (O96028 whole entry): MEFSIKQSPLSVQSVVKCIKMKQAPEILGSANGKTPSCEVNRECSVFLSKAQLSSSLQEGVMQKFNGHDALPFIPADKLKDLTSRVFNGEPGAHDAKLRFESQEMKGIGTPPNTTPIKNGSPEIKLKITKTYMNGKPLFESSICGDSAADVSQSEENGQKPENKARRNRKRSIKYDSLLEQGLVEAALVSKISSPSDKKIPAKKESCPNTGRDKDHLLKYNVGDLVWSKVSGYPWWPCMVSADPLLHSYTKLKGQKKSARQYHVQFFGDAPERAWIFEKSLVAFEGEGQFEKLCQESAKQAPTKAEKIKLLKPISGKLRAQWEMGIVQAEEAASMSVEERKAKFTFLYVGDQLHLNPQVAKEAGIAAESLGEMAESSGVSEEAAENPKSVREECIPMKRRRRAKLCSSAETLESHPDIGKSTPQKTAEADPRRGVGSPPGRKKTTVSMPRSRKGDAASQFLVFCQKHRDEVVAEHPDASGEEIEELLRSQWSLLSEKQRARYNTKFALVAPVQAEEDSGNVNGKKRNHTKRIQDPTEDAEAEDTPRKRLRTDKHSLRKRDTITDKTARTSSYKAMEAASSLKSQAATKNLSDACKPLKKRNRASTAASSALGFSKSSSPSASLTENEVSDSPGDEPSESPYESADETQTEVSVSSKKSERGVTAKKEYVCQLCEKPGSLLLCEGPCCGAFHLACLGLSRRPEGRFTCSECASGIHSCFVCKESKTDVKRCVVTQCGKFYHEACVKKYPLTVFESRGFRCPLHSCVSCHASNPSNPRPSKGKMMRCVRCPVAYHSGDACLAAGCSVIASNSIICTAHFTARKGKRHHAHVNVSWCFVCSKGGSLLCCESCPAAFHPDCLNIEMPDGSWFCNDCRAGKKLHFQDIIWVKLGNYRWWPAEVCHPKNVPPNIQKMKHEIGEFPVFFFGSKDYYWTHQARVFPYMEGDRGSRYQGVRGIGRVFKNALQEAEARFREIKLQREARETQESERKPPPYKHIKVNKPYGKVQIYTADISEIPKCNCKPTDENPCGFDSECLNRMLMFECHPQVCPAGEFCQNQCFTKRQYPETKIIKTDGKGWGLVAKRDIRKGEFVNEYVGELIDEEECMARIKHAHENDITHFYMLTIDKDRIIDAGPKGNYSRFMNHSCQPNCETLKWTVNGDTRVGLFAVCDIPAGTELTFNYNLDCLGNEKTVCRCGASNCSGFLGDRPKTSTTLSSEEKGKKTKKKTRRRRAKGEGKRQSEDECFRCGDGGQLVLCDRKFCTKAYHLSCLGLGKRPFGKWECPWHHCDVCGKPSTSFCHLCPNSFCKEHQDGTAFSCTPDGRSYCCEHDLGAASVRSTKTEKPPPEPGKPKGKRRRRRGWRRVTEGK

[2] = target: Histone-lysine N-methyltransferase 2A (Homo sapiens, UniProt Q03164); experiment: Inhibition of MLLI (unknown origin) using SAM as substrate preincubated for 10 mins followed by substrate addition measured after 4 hrs by HTRF method
Chain of Histone-lysine N-methyltransferase 2A (Q03164 1-2718 limits assumed): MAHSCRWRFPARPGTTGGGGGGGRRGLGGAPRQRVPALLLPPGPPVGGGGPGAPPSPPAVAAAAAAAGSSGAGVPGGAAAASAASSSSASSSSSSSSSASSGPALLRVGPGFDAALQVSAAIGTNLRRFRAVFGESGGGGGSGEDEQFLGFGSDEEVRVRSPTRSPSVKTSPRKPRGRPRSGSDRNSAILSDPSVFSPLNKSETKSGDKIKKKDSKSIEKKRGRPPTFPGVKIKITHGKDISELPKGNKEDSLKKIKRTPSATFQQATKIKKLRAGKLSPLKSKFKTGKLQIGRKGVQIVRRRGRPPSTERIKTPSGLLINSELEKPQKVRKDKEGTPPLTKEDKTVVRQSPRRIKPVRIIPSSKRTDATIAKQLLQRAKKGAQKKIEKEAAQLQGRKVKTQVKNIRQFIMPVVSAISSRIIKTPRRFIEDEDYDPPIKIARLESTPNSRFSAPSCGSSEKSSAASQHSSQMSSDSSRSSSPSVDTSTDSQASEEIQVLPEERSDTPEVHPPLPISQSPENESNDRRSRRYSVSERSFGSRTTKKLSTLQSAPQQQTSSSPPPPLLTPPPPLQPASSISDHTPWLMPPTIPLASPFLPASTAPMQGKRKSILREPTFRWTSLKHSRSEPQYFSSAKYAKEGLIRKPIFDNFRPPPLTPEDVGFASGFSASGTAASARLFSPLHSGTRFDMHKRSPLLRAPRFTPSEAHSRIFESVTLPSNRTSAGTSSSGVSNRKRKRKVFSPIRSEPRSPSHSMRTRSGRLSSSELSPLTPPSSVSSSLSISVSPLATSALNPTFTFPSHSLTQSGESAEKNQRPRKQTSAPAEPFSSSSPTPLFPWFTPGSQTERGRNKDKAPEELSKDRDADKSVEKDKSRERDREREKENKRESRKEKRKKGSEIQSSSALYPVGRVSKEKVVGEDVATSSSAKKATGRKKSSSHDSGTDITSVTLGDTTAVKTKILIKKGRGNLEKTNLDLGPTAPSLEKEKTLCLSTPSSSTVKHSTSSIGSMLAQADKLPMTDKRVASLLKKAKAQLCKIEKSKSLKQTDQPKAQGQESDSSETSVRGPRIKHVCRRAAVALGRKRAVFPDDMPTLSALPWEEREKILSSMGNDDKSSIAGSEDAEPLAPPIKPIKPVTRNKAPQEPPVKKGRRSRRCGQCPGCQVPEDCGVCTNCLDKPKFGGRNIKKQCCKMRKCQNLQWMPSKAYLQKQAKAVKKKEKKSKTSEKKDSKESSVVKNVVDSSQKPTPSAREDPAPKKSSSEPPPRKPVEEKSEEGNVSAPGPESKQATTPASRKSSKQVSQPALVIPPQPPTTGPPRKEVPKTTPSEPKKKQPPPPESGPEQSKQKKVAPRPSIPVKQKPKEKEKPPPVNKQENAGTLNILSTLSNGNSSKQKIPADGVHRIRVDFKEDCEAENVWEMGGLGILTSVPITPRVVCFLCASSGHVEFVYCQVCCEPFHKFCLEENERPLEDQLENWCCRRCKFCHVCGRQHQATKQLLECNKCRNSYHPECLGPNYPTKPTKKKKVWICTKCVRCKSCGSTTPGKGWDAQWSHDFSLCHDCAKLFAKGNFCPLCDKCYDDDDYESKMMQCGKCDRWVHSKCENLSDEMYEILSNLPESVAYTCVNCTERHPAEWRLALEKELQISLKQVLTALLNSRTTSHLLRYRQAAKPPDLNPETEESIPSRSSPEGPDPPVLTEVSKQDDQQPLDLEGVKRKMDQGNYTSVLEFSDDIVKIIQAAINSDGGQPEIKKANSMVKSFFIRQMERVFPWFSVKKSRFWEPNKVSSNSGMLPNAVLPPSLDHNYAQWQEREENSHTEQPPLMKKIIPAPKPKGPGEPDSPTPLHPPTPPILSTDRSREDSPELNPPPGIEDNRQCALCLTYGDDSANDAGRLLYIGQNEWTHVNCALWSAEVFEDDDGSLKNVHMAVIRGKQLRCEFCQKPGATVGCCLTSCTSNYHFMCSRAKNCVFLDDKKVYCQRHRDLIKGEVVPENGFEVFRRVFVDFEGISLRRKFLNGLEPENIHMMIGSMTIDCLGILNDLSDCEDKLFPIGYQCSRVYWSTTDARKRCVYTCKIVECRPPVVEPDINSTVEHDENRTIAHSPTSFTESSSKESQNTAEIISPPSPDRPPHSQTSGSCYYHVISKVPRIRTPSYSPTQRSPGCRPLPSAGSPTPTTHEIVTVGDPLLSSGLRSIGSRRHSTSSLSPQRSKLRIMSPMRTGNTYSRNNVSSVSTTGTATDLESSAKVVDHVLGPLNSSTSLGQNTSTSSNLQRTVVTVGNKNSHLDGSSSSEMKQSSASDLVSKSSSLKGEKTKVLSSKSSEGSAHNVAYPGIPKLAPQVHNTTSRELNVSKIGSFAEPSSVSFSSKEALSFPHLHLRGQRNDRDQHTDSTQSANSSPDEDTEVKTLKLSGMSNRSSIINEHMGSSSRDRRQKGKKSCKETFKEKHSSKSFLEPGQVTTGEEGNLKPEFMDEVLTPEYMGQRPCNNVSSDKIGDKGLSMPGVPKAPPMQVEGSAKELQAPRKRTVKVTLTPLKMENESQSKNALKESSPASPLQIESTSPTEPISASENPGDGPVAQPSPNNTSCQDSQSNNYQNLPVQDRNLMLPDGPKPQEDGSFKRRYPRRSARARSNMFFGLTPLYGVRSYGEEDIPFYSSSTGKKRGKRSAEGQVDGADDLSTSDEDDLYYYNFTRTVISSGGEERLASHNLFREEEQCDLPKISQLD
Chain of Histone-lysine N-methyltransferase 2A (Q03164 2719-3969 limits assumed): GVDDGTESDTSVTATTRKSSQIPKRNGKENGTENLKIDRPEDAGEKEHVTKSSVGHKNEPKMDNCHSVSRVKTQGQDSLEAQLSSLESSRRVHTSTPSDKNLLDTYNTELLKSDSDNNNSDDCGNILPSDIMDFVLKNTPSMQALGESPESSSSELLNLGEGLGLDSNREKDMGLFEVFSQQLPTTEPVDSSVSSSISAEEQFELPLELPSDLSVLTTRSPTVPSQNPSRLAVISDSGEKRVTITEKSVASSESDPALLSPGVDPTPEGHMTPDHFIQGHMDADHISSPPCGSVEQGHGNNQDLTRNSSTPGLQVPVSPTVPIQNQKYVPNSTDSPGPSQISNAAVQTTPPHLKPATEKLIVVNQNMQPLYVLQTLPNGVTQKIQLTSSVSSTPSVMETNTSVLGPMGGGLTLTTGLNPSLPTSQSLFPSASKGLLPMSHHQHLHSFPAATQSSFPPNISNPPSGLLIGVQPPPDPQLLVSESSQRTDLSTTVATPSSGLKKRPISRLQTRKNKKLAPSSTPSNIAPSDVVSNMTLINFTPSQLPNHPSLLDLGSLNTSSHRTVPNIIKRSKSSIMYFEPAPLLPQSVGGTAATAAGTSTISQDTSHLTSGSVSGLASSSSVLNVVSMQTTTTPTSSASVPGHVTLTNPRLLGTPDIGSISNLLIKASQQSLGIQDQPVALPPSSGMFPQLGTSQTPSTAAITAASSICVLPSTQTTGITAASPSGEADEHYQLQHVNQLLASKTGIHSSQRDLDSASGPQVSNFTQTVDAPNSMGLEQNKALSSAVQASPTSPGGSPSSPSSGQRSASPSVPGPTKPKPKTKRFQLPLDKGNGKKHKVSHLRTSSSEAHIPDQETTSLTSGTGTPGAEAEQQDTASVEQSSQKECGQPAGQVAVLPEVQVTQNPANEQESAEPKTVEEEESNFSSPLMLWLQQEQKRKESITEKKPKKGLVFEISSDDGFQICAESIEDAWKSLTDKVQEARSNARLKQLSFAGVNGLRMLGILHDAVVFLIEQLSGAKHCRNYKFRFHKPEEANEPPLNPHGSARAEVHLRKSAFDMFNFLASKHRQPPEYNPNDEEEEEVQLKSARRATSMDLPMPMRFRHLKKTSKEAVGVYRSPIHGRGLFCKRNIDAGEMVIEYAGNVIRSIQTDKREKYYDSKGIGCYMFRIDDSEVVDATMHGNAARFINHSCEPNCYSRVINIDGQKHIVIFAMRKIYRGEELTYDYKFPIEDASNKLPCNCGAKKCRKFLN
How it was run: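 HTRF assay: inhibitor plus enzyme preincubated 10 min at room temperature, then peptide/SAM mix added and incubated at room temperature. Antibody and SA-XL665 detection mix added for 1 h in subdued light. Emission read at 665 and 620 nm; IC50 from two separate experiments.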

IC50 [1]: 2.7 µM
IC50 [2]: > 20 µM
Structure (SMILES): Cl.Nc1cccc2c(S(=O)(=O)NCc3ccccc3)cccc12
Activity (MOLT-4): Active
